{
  "source": "paper PMC8387982",
  "about": "(ACS Omega, 2021)",
  "key": {"[1]": {"experiment": "Circular dichroism, α-helical content", "assay_type": "physicochemical", "summary_of_the_method": "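CD spectra recorded at 25 °C in a 1.0 mm quartz cell over 190–260 nm (50 nm/min, 1 nm bandwidth, 1 s response). Test compound at 50 μM final in deionized water or 50% TFE. Observed ellipticity corrected for buffer and converted to mean residue ellipticity using peptide concentration, path length and residue number.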"}, "[2]": {"tested_on": "human glomerular mesangial cell (GMC) line", "experiment": "MTT cytotoxicity assay", "assay_type": "cell-based", "settings": "read-out: IC50 for GMC, 12 h, peptides 1-256 μM", "summary_of_the_method": "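MTT assay: human GMC cells seeded at 1.0×10^4 cells/well and exposed to test compound (1–256 μM) for 12 h at 37 °C, 5% CO2. Then 0.5 mg/mL MTT added for 4 h at 37 °C; formazan dissolved in DMSO and read at 570 nm. At least three independent experiments, each with three technical replicates.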"}, "[3]": {"tested_on": "bacteria (S. aureus, B. subtilis, E. coli, P. aeruginosa, K. pneumoniae)", "experiment": "Geometric mean of the peptide MICs", "assay_type": "cell-based", "settings": "over the five bacterial strains", "summary_of_the_method": "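Broth microdilution: single colony grown in MHB at 37 °C for 16–24 h. Log-phase culture diluted to 1×10^6 CFU/mL and mixed with equal volumes of serially diluted test compound. […] At least three independent experiments, each with three technical replicates. Geometric mean of MICs across strains computed.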"}, "[4]": {"tested_on": "human erythrocytes", "experiment": "Hemolytic assay", "assay_type": "cell-based", "settings": "concentration causing 10% hemolysis of erythrocytes; 1 h, 37 °C"}, "[5]": {"tested_on": "K. pneumoniae ATCC 700603", "experiment": "Checkerboard FIC with conventional antibiotics", "assay_type": "cell-based, Klebsiella pneumoniae", "summary_of_the_method": "(§1)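 Checkerboard assay: test compound and antibiotic mixed at 2× their MICs, then 2-fold serial dilutions made in MHB. Equal volume of bacteria (1×10^6 CFU/mL) added and incubated 18–24 h at 37 °C. Growth read as in the MIC assay. FIC = (MIC peptide in combination/MIC peptide alone) + (MIC antibiotic in combination/MIC antibiotic alone). Interpretation: ≤0.5 synergy; 0.5–1 additive; 1.0–<4.0 indifference; ≥4 antagonism.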"}, "[6]": {"tested_on": "P. aeruginosa ATCC 27853", "experiment": "Checkerboard FIC with conventional antibiotics", "assay_type": "cell-based, Pseudomonas aeruginosa", "settings": "in combination with rifampicin", "summary_of_the_method": "as §1"}, "[7]": {"tested_on": "E. coli ATCC 25922", "experiment": "Checkerboard FIC with conventional antibiotics", "assay_type": "cell-based, Escherichia coli", "summary_of_the_method": "as §1"}},
  "data": [
    {"substance": "H-GLLKRIKTLL-NH2 [Anoplin]", "values": [
      {"measurement": "α-helix in 50% TFE", "setting": "[1]; CD, 50 μM peptide, 50% TFE, 25 °C", "result": 82.64, "unit": "%"},
      {"measurement": "α-helix in water", "setting": "[1]; CD, 50 μM peptide, deionized water, 25 °C", "result": 14.03, "unit": "%"},
      {"measurement": "α-helical structure in water (CD)", "setting": "[1]; water environment, result in words", "result": "did not show a α-helical structure"},
      {"measurement": "IC50", "setting": "[2]", "result": "> 256", "unit": "µM"},
      {"measurement": "GM (geometric mean of the peptide MICs)", "setting": "[3]", "result": 48.50, "unit": "µM"},
      {"measurement": "MHC (minimum hemolytic concentration)", "setting": "[4]", "result": ">256", "unit": "µM"}
    ]},
    {"substance": "polymyxin B", "values": [
      {"measurement": "FIC", "setting": "[5]; in combination with gentamicin", "result": 0.5},
      {"measurement": "FIC", "setting": "[5]; in combination with rifampicin", "result": 0.3125},
      {"measurement": "FIC", "setting": "[6]", "result": 0.3125},
      {"measurement": "FIC", "setting": "[7]; in combination with gentamicin", "result": 0.3125},
      {"measurement": "FIC", "setting": "[7]; in combination with rifampicin", "result": 0.125}
    ]}
  ]
}
